# The source made the active and inactive calls. No cut-off for these calls is given here.
# Key:
# Collagenase 3 = Collagenase 3 (Homo sapiens, UniProt P45452); assay: Inhibition of human MMP13
# Procedure, shortened: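 Human pro-MMP-13 (2 µg/mL in developing buffer) activated with 2 mM APMA for 1 h at 37 °C, then stopped on ice. Enzyme preincubated 30 min at 37 °C with compound (serial 1/10 dilutions from DMSO stocks), then incubated 6 h at 37 °C with fluorogenic substrate Dnp-Pro-Cha-Gly-Cys(ME)-His-Ala-Lys(Nma)-NH2. Fluorescence read at ex 340/em 440 nm, in triplicate. IC50 from 3 points in the linear range of % control fluorescence.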
# Oryctolagus cuniculus [1] = organism: Oryctolagus cuniculus; assay: (§1) Reduction of IL1-beta plus […]-induced proteoglycan degradation in rabbit articular cartilage at 200 uM relative to control; type: functional
# Procedure, shortened: (§2)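 Rabbit articular cartilage fragments were prelabelled with 35SO4 and washed. They were then cultured 24 h with 1 ng/mL rmIL-1β, with or without compound, and moved to 5×10^-4 M APMA for another 24 h. Fragments were digested with papain, and the % radioactivity released to the medium was counted. Means ± sem, n = 8/group; ANOVA with Dunnett's test.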
# Neutrophil collagenase = Neutrophil collagenase (Homo sapiens, UniProt P22894); assay: Inhibition of human MMP8
# Chain of Neutrophil collagenase (P22894 whole entry): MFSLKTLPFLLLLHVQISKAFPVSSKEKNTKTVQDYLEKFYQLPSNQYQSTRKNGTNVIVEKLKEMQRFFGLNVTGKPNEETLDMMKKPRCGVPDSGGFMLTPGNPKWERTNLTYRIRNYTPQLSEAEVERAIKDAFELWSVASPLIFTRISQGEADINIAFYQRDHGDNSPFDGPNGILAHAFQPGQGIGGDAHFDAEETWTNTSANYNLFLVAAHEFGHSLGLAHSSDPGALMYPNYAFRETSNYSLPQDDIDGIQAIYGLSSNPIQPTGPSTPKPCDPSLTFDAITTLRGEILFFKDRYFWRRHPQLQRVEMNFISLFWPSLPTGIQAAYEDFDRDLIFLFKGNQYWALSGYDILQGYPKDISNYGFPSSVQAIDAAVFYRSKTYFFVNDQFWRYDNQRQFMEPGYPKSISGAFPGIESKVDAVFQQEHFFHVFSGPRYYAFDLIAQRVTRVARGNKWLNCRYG
# Procedure, shortened: (§3)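 Human pro-enzymes activated with 2 mM APMA at 37 °C (MMP-2 30 min; MMP-3, MMP-8 1 h), then preincubated 30 min at 37 °C with inhibitor diluted from 10^-3 to 10^-6 M. Substrates: Mca-RPKPYA-Nva-WMK(Dnp)-NH2 for MMP-3; Dnp-Pro-Cha-Gly-Cys(ME)-His-Ala-Lys(Nma)-NH2 for MMP-2 and MMP-8. Incubated 6 h at 37 °C; fluorescence read at ex 340/em 440 nm. Triplicates; IC50 from 3 central linear points.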
# Stromelysin-1 = Stromelysin-1 (Homo sapiens, UniProt P08254); assay: Inhibition of human MMP3; procedure, shortened: as §3
# Chain of Stromelysin-1 (P08254 whole entry): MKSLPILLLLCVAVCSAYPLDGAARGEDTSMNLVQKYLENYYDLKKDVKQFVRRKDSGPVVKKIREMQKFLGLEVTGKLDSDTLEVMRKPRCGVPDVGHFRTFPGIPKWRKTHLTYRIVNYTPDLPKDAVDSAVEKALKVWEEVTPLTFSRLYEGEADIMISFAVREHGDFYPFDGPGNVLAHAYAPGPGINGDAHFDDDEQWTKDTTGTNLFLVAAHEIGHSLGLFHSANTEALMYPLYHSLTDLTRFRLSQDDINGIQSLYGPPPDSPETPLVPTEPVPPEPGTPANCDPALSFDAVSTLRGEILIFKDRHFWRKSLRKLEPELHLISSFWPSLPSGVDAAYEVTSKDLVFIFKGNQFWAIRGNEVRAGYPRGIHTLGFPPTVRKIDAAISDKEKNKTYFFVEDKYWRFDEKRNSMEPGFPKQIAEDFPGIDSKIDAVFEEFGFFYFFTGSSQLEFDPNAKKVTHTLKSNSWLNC
# [2] = target: 72 kDa type IV collagenase (Homo sapiens, UniProt P08253); assay: Inhibition of human MMP2; procedure, shortened: as §3
# Chain of 72 kDa type IV collagenase (P08253 whole entry): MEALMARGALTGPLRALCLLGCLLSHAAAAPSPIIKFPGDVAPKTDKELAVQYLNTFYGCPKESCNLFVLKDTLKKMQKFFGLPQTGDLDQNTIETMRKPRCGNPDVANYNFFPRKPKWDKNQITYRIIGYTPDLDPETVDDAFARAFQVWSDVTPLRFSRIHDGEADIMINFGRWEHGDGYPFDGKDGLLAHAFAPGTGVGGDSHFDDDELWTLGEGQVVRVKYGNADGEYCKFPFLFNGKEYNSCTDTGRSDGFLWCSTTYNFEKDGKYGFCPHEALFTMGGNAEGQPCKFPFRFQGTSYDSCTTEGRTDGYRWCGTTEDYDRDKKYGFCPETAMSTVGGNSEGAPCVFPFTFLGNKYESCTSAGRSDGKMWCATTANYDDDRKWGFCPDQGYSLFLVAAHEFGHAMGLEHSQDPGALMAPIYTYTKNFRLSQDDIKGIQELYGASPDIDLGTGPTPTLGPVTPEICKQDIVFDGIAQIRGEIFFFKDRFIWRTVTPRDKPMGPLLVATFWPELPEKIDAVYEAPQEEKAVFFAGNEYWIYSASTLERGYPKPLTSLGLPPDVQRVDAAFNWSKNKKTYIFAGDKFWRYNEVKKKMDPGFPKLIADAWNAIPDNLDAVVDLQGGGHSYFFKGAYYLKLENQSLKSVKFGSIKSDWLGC
# SW1353 = assay: Inhibition of IL-1-beta-induced MMP13 production in human SW1353 cells at 50 uM; type: functional, cell-based
# Procedure, shortened: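 SW-1353 human chondrosarcoma cells grown to confluence in Ham's F12 with 10% FBS, then serum-free medium with 0.1% BSA for 24 h. Cells pretreated 30 min with DMSO vehicle or compound (6×10^-6 to 5×10^-5 M), then stimulated with rmIL-1β 10 ng/mL for 24 h. Total secreted MMP-13 (pro plus mature) in medium measured by ELISA.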
# [3] = as §1; type: functional, Oryctolagus cuniculus; design: scale not given: the % may be the effect or the level left; procedure, shortened: as §2
# [4] = Inhibition of IL-1-beta-induced collagen degradation in rabbit articular cartilage at 100 uM in presence of plasmin relative to control; type: functional, Oryctolagus cuniculus; design: scale not given: the % may be the effect or the level left
# Procedure, shortened: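 Non-radiolabeled rabbit articular cartilage fragments cultured 48 h with or without 10 ng/mL IL-1β plus 0.1 U/mL EACA- and Lys-free plasmin, with or without compound. Media and tissue hydrolyzed in 6 M HCl at 110 °C for 12 h. Hydroxyproline measured colorimetrically; degradation = media OH-Pro/(media + tissue OH-Pro) ×100. Means ± sem, n = 8/group; ANOVA with Dunnett's test.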
# [5] = (§4) Inhibition of IL1-beta plus […]-induced proteoglycan degradation in rabbit articular cartilage at 100 uM relative to control; type: functional, Oryctolagus cuniculus; design: scale not given: the % may be the effect or the level left
# Procedure, shortened: (§5)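 Rabbit articular cartilage fragments prelabeled with 35SO4 and washed. Incubated 24 h with or without 1 ng/mL rmIL-1β, with or without compound. Fragments then moved to 5×10^-4 M APMA for 24 h and digested in papain. Radioactivity counted by liquid scintillation. Degradation = media cpm/(media + tissue cpm) ×100. Means ± sem, n = 8/group.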
# Oryctolagus cuniculus [6] = organism: Oryctolagus cuniculus; assay: as §4; type: functional; procedure, shortened: as §5
SMILES,IC50 (Collagenase 3) [µM],Activity (Oryctolagus cuniculus [1]),IC50 (Neutrophil collagenase) [µM],IC50 (Stromelysin-1) [µM],IC50 [2] [µM],Activity (SW1353),Activity [3] [%],Activity [4] [%],Activity [5] [%],Activity (Oryctolagus cuniculus [6])
C[C@@]1(O)c2cccc(O)c2C(=O)C2=C(O)[C@]3(O)C(=O)C(C(N)=O)=C(O)[C@@H]([N+](C)(C)C)C3CC21 (stereo partly specified),120,inactive,110,150,140,inactive,–,–,–,–
CN(C)[C@@H]1C(O)=C(C(N)=O)C(=O)[C@@]2(O)C(O)=C3C(=O)c4c(O)cccc4[C@@](C)(O)[C@H]3C[C@@H]12 [TETRACYCLINE],180,–,180,140,220,Active,29,–,–,–
"C[C@H]1c2cccc(O)c2C(=O)C2=C(O)[C@]3(O)C(=O)C(C(N)=O)=C(O)[C@@H](N(C)C)[C@@H]3C(O)[C@@H]21.O (single isomer, unassigned) [DOXYCYCLINE]",40,–,31,25,24,Active,–,89,8,–
C[C@H]1c2cccc(O)c2C(=O)C2=C(O)[C@]3(O)C(=O)C(C(N)=O)=C(O)[C@@H]([N+](C)(C)C)C3[C@H](O)C21.[I-] (stereo partly specified),4.9,–,11,81,7.7,inactive,–,66,–,inactive

# Reference: ChEMBL document CHEMBL1147035, “Synthesis and in vitro evaluation of targeted tetracycline derivatives: effects on inhibition of matrix metalloproteinases” (Bioorg Med Chem, 2007)
